assay: Toxicity liver stage against HepG2, at 10uM; format: cell-based; parameters: test concentration 10 uM, cell line HepG2-A16-CD81EGFP; settings: human, HepG2-A16-CD81EGFP cells; read-out: INHIBITION
Outline: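 Uninfected HepG2-A16-CD81EGFP cells, 3 × 10^3 per well, 1536-well, plated on prespotted compound at 10 μM final, parasite-free screening media added to match infected plates; puromycin 10 μM positive, DMSO 0.5% negative; run in parallel with 48 h PbLuc assay at 37 °C, 5% CO2; viability by CellTiter-Glo luminescence, normalized to controls.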

Going from CCOCC(=O)N1CCOCC2(CCN(c3ncccn3)C2)C1 (stereo not given) to c1cncc(CN2CCCC3(COCCN(c4nccs4)C3)C2)c1 (stereo not given), the cytotoxicity at 10 µM falls from -2.22% to -80.4%.

Going from CCn1c(Cn2cncn2)nnc1C1CCN(C2CCNCC2)CC1 to c1ncn(CCNC2CCCN(Cc3noc(C4CC4)n3)C2)n1 (stereo not given), the cytotoxicity at 10 µM falls from -0.0807% to -2.77%.

Compared with Cc1cccc(S(=O)(=O)NC(=O)c2ccc3c(c2)nnn3C)c1, Cc1cc(C)n(-c2ccc(C(=O)NCc3cncn3CC(C)C)cc2)n1 is higher in cytotoxicity at 10 µM: -8.97% for the first, -4.04% for the second.

Compared with CCN1CC2(CC1=O)CN(Cc1cccs1)CCN(C(=O)C(C)C)C2 (stereo not given), CC(C)CN1CC2(CCN(C(=O)C3CSC(C)(C)C(=O)N3)CC2)CC1=O (stereo not given) is higher in cytotoxicity at 10 µM: -13.9% for the first, 4.79% for the second.

Compared with CN(C)C(=O)CN1CCC2(CC1)CN(S(C)(=O)=O)Cc1ccccc1O2, CCS(=O)(=O)N1CCC2(CC1)CN(Cc1ccccn1)C(=O)CO2 is higher in cytotoxicity at 10 µM: 0.56% for the first, 3.01% for the second.

First: Cn1nc(CNC(=O)c2ccc(OC(F)(F)F)cc2)c2c1CCOC2
Second: O=C(NCc1ccc(C(=O)O)o1)c1ccc(F)cc1
The cytotoxicity at 10 µM of the first is lower: 7.03% for the first, 13.2% for the second.

Compared with COc1ccc(CN(Cc2cncn2C)CC2CCCO2)cc1OC (stereo not given), COc1ccccc1CCNC(=O)CN1CCCC1c1noc(C)n1 (stereo not given) is lower in cytotoxicity at 10 µM: -3.06% for the first, -3.81% for the second.

Going from Cc1ccc(O)c(CN2CCc3nc(-c4cccnc4)nc(O)c3C2)c1 to Cc1ccccc1-c1noc(CN2CCc3cncnc3C2)n1, the cytotoxicity at 10 µM falls from 5.19% to -11.5%.

Compared with O=S1(=O)c2ccccc2OCC2(CCN(CCO)CC2)CN1CC1CC1, CN1C(=O)C(c2cccnc2)CC12CCN(CCO)CC2 (stereo not given) is higher in cytotoxicity at 10 µM: 0.864% for the first, 3.55% for the second.

First: COc1cccc(-n2nnc(C(=O)N3CCCC3)c2C)c1
Second: Cc1c(C(=O)N2CC(=O)N(C)C2)nnn1-c1cccc2cccnc12
The cytotoxicity at 10 µM of the first is lower: -5.41% for the first, 5.64% for the second.

Compared with O=C(N1CCCC1)N1CCn2c(nnc2C2CCCN2)C1 (stereo not given), O=C1NCCCCC1Sc1nnc(N2CCCC2)n1C1CC1 (stereo not given) is lower in cytotoxicity at 10 µM: 4.12% for the first, 1.4% for the second.

Compared with CCn1nc(C)c2nc(C)nc(NC3CCCC3)c21, Cc1cc(CNC2CCCN(Cc3noc(C4CC4)n3)C2)on1 (stereo not given) is lower in cytotoxicity at 10 µM: 9.12% for the first, -17.7% for the second.

Compared with CCn1cnnc1CNC(=O)NCC(c1cccs1)N1CCCC1 (stereo not given), O=C(NCc1cn2c(n1)CN(Cc1ccncc1)CC2)C1CCC1 is higher in cytotoxicity at 10 µM: -7.72% for the first, 6.76% for the second.

First: CNC(=O)[C@H]1C[C@@H]2CN(Cc3cccnc3OC)C[C@@H]2N1C(C)=O
Second: CCS(=O)(=O)N1CCO[C@H]2[C@H](Oc3ncccc3F)CC[C@@H]21
The cytotoxicity at 10 µM of the first is lower: 1.2% for the first, 2.63% for the second.

First: Cc1nc[nH]c1CN1CCC2(CC1)CC(Nc1ncccn1)CO2 (stereo not given)
Second: c1ccc(C2CN(C3CC3)CC3(CCN(Cc4ncc[nH]4)CC3)C2)cc1 (stereo not given)
The cytotoxicity at 10 µM of the first is higher: 12.2% for the first, 7.31% for the second.

First: O=C(NCC(O)c1ccccc1Cl)c1cccc(-n2cnnn2)c1 (stereo not given)
Second: O=C(NCC(O)COc1cccc(F)c1)C1(c2ccc(F)cc2)CC1 (stereo not given)
The cytotoxicity at 10 µM of the first is lower: -15.6% for the first, 0.884% for the second.

First: c1cc2n(n1)CC(CNCc1ccc(OC3CCCC3)nc1)CN2 (stereo not given)
Second: c1cc(CNCC2OCCc3cn(CC4CCOCC4)nc32)ccn1 (stereo not given)
The cytotoxicity at 10 µM of the first is lower: -5.17% for the first, 3.68% for the second.

Going from COCc1n[nH]/c(=N/C(=O)COc2cnc(C)cc2O)s1 to CCC(Nc1cccc(OC)c1)C(=O)NCc1ccc2[nH]c(=O)[nH]c2c1 (stereo not given), the cytotoxicity at 10 µM falls from 5.84% to 1.67%.

Compared with CC1CN(Cc2noc(C3CC3)n2)CCN1Cc1noc(C2CC2)n1 (stereo not given), Cn1cc(CN2CC[C@H]3C[C@@H](c4nc(C5CC5)cs4)O[C@@H]3C2)cn1 is higher in cytotoxicity at 10 µM: -5.5% for the first, 8.84% for the second.

First: O=C(NCCc1cccnc1)N1CCCC1c1ccsc1 (stereo not given)
Second: Cn1cc(NC(=O)NCc2ccsc2)ccc1=O
The cytotoxicity at 10 µM of the first is higher: -6.82% for the first, -10.2% for the second.

Compared with CNC(=O)CN1CCO[C@H]2CN(C(=O)C3CC3)C[C@H]21, CCN1CCO[C@@H]2CN(C(=O)c3cocn3)C[C@@H]2C1 is lower in cytotoxicity at 10 µM: 7.52% for the first, 0.933% for the second.

Going from O=c1cc(N2CCCCC2)cnn1C[C@H](O)CO to Cc1ccc(NC(=O)c2ccc(N3CCCCC3)nn2)c(Cl)c1, the cytotoxicity at 10 µM falls from 2.04% to -10.7%.

Compared with Cc1ccc(C(=O)N2CCN3C[C@H](Oc4cccnc4)C[C@H]3C2)cn1, Cc1cc(C(=O)N2CCN(Cc3ccco3)C(CCO)C2)cc(=O)[nH]1 (stereo not given) is lower in cytotoxicity at 10 µM: 4.66% for the first, -1.5% for the second.

First: COc1ccc(N2CCC(N(C)C(C)C(=O)N(C)C)CC2)cc1 (stereo not given)
Second: COc1ccc(CN2CCO[C@H]3CN(C4CCCC4)CC[C@H]3C2=O)cc1
The cytotoxicity at 10 µM of the first is higher: 11% for the first, -138% for the second.

First: O=C(Nc1ccc2ncsc2c1)N1CCCN([C@H]2COC[C@@H]2O)CC1
Second: CNC(=O)C1Cn2ccnc2C2(CCN(c3ccc(C)nn3)CC2)O1 (stereo not given)
The cytotoxicity at 10 µM of the first is higher: -53.6% for the first, -137% for the second.

First: CNc1cc(CNC(=O)c2ccccn2)nc(-c2ccncc2)n1
Second: Cc1ccc(C(=O)NCc2ccnc(C3CCCOC3)n2)s1 (stereo not given)
The cytotoxicity at 10 µM of the first is lower: -2.63% for the first, 5.29% for the second.

Compared with Cc1ccccc1C(C(=O)NCCSC(C)C)N(C)C (stereo not given), CC1Cc2ccccc2N1Cc1occc1C(=O)NCC(=O)N(C)C (stereo not given) is lower in cytotoxicity at 10 µM: 9.38% for the first, 8.13% for the second.

Compared with Cc1cc(C2CCCN2C(=O)c2cnn(C)c2)on1 (stereo not given), Cc1nc(C2CCCN2C(=O)CC2CCCC2)ncc1C(N)=O (stereo not given) is lower in cytotoxicity at 10 µM: -1.85% for the first, -21.7% for the second.

First: N[C@@H]1CCN(Cc2cc(-c3ccccc3OC(F)(F)F)no2)C[C@H]1O
Second: O=C(OCc1ccccc1)C1CCCN1Cc1nc(C2CC2)no1 (stereo not given)
The cytotoxicity at 10 µM of the first is higher: 2.42% for the first, -5.43% for the second.

Going from O=C(NCCc1ccncc1)[C@H]1CC[C@@H]2[C@@H](CCN2CC2CC2)O1 to Cc1cccc(COC[C@H]2CC[C@H]3[C@H](CCN3Cc3ccco3)O2)n1, the cytotoxicity at 10 µM falls from 0.545% to -172%.

First: CC(C)[C@H]1CN(CCCO)C[C@@H]1NC(=O)CCS(C)(=O)=O
Second: Cc1cnn(CC2CN(CCCS(C)(=O)=O)CCO2)c1 (stereo not given)
The cytotoxicity at 10 µM of the first is higher: 2.91% for the first, -2.45% for the second.

First: N#Cc1cccnc1NCCNC(=O)N1CCSCC1
Second: CCOC(=O)CCNC(=O)N1CCCC(CNC(=O)c2cccs2)C1 (stereo not given)
The cytotoxicity at 10 µM of the first is lower: -1.22% for the first, 0.712% for the second.

Compared with Cc1noc(C[C@@H]2COC[C@H]3CN(S(C)(=O)=O)C[C@@H]23)n1, CC(=O)N1C[C@H](NS(=O)(=O)N2CCOCC2)[C@@H](c2ccc(C)o2)C1 is lower in cytotoxicity at 10 µM: 12.2% for the first, -1.43% for the second.

First: COc1cccc2c1OCC(NC(=O)NCCC(N)=O)C2 (stereo not given)
Second: COC(=O)CNC(=O)c1ccc(OC2CCN(S(C)(=O)=O)CC2)c(Cl)c1
The cytotoxicity at 10 µM of the first is higher: -1.38% for the first, -4.52% for the second.

Going from Cc1ccc(CN2Cc3nnn(C)c3C(COCC(=O)N(C)C)C2)s1 (stereo not given) to COCCn1ccnc1C1CCN(C(=O)CSc2nnc(C)s2)CC1, the cytotoxicity at 10 µM falls from 10.1% to 5.4%.

First: c1ccc(OC[C@]23COC[C@H]2CN(c2ncccn2)C3)nc1
Second: c1ccc(CCN2CCc3c(ncn3C3CC3)C2)nc1
The cytotoxicity at 10 µM of the first is lower: -14.1% for the first, -1.43% for the second.

First: CCc1nc(Cn2ccnc2-c2nccn2C)no1
Second: CCCc1noc(CCC(=O)N2CCN(C)CC2c2ccccc2)n1 (stereo not given)
The cytotoxicity at 10 µM of the first is lower: -42% for the first, -7.47% for the second.

Going from CNC(=O)CCc1cc(C)nc(C2CCCCN2)n1 (stereo not given) to COc1nc2c(cc1C(=O)N(C)Cc1[nH]nc3c1CCC3)CCC2, the cytotoxicity at 10 µM rises from -9.83% to -1.77%.

Going from CCC[C@H]1CN(Cc2ccc3c(c2)OCCO3)C[C@@H]1NC(=O)COC to CCN(C)c1ccc(CNS(=O)(=O)C2CCOCC2)cc1F, the cytotoxicity at 10 µM rises from -4.19% to 10.3%.

Compared with CC(C)N(CC(N)=O)Cc1c(Cl)ccc2cccnc12, Cc1ccc2cc(CN(C)Cc3ncc[nH]3)c(=O)[nH]c2c1 is lower in cytotoxicity at 10 µM: 11.8% for the first, 1.75% for the second.

Compared with CCOc1ccccc1C(=O)NC(CC(=O)O)c1cccs1 (stereo not given), Cc1ccc(CN(C(=O)NCC(c2cccs2)N(C)C)C2CC2)o1 (stereo not given) is higher in cytotoxicity at 10 µM: -11.4% for the first, -4.24% for the second.

Compared with CCCN1CCC(CNC(=O)N2CCCC2c2c(C)n[nH]c2C)CC1 (stereo not given), CC(C)(O)c1cn(C2CCN(C(=O)CCC3CCCC3)CC2)nn1 is higher in cytotoxicity at 10 µM: -0.686% for the first, 1.2% for the second.

First: Cc1cc(CN(CC(N)=O)CC(C)C)no1
Second: CC(C)Cc1nnc(SCC(=O)O)n1-c1ccc(F)cc1F
The cytotoxicity at 10 µM of the first is higher: 3.72% for the first, -6.13% for the second.

First: CC(=O)c1cccc(-c2c[nH]c(C)n2)c1
Second: Cc1ncsc1C(=O)N1CC(C)Sc2ccccc21 (stereo not given)
The cytotoxicity at 10 µM of the first is lower: -0.916% for the first, -0.663% for the second.

Going from O=C(CCn1cc(Cl)cn1)Nc1nncs1 to CCn1cc(-c2cc(C(=O)N3CCOCC3)c3cc(Cl)ccc3n2)cn1, the cytotoxicity at 10 µM rises from -9.61% to -1.53%.

Going from CS(=O)(=O)CCCNC1(c2ccc(Br)cc2)CCC1 to CN(C)S(=O)(=O)N1CCC(OCCCc2ccccc2)C1 (stereo not given), the cytotoxicity at 10 µM rises from -0.0862% to 0.696%.

Going from COCCN(CCOC)c1nc2c(s1)c(C)nn2C to COCCn1cc(NCc2c[nH]nc2-c2ccc(OC)cc2)cn1, the cytotoxicity at 10 µM rises from -40.5% to 6.05%.

Compared with CCn1cc2c(n1)CN(S(=O)(=O)Cc1ccccc1)CC2COC (stereo not given), COCCN1CCCC1c1ccnc(-c2ccccc2)n1 (stereo not given) is lower in cytotoxicity at 10 µM: 10.6% for the first, 1.09% for the second.

Going from O=c1[nH]c2ccccc2c2c1CCO2 to CC1(C)OCC2(CO1)CN(C(=O)c1cccc3ccccc13)C2, the cytotoxicity at 10 µM falls from 6.9% to -7.81%.

Compared with COC(=O)c1ccc(CN(C)C(=O)c2cnsn2)cc1, CC(NC(=O)c1ccoc1)C(=O)N(C)Cc1ccsc1 (stereo not given) is lower in cytotoxicity at 10 µM: 9.59% for the first, -1.77% for the second.

Compared with COCCN(C)C(=O)Nc1ccn(-c2cccc(C(F)(F)F)c2)n1, CCN(CC)c1ccc2ccc(C(=O)N(C)C)cn12 is higher in cytotoxicity at 10 µM: -2.16% for the first, 0.626% for the second.

Going from CCCN(CCO)C(=O)C1CCC(=O)N(CCc2ccc(Cl)cc2)C1 (stereo not given) to CCCOCCN1CCC2(CC1)CC(=O)N(Cc1cc(F)cc(F)c1)C2, the cytotoxicity at 10 µM rises from -12.5% to 2.71%.

First: CC(NC(=O)CCc1nc(-c2nnc[nH]2)no1)c1ccc(F)cc1F (stereo not given)
Second: c1ncc2c(n1)CN(Cc1nc(-c3ccoc3)no1)CC2
The cytotoxicity at 10 µM of the first is higher: -2.05% for the first, -10.2% for the second.

Compared with COc1ccccc1C(=O)N1CCC(O)(c2cccc(C)c2C)CC1, CN(CCc1ccccc1)Cc1cnc(C2(C)CCCCO2)nc1 (stereo not given) is lower in cytotoxicity at 10 µM: 12.1% for the first, 1.99% for the second.

Going from COc1ccc(CNCc2cn(C)nc2C)cc1 to O=C(CCc1nccs1)N1CCC(N2CCNC2=O)CC1, the cytotoxicity at 10 µM falls from -1.42% to -9.86%.
